The target of series [1] is Potassium voltage-gated channel subfamily KQT member 2 (Rattus norvegicus) (UniProt O88943). The series can be described thus: Agonist activity at rat KCNQ2 channel expressed in CHO cells assessed as shift of half voltage of maximal activation at 0.1 uM by patch clamp method. It counts as cell-based. Particulars: filed as agonist. Put shortly: (§1)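 Whole-cell patch clamp at room temperature on CHO cells (DMEM/F12, 10% FBS) transiently co-transfected with EGFP and hKCNQ1, rKCNQ2, rKCNQ3 A278T, hKCNQ4 or hKCNQ5; KCNQ2/3 at 1:1 cDNA ratio. Pipette solution 145 mM KCl, 5 mM MgATP, pH 7.3; bath 140 mM NaCl, 5 mM KCl, pH 7.4, under perfusion. V1/2 from Boltzmann fits; I/I0 is current amplitude with versus without compound; n = 4−6.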
Chain of Potassium voltage-gated channel subfamily KQT member 2 (Rattus norvegicus) (O88943 whole entry, the tested form may be a part): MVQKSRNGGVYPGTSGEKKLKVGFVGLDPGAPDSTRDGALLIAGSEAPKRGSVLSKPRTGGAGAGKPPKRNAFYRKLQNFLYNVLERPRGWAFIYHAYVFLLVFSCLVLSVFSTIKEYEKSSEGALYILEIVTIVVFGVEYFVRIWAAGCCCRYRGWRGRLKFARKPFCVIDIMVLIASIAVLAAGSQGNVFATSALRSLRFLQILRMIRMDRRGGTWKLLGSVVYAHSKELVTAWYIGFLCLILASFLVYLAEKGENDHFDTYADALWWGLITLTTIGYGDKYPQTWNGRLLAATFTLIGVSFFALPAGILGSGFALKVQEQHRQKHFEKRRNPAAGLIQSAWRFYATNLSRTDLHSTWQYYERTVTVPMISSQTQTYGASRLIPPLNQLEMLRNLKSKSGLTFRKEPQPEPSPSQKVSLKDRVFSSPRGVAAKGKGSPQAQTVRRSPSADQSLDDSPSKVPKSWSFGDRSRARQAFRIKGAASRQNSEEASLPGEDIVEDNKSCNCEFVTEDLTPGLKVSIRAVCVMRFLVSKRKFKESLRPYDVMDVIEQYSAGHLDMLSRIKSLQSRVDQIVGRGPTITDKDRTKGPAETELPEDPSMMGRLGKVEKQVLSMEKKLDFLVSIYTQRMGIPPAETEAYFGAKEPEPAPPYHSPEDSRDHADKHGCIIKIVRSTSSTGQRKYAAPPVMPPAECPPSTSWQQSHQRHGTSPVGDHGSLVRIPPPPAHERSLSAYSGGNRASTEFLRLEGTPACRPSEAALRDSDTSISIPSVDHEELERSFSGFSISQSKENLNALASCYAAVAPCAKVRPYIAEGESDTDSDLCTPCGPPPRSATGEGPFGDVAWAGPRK
For orientation: The patch-clamp technique gives a direct electrical read-out from membranes.

In series [2] the target is T1, Potassium voltage-gated channel subfamily KQT member 2/member 3 (Rattus norvegicus) (UniProt O88943+O88944). In words: Agonist activity at rat KCNQ2/3 channel expressed in CHO cells assessed as shift of half voltage of maximal activation at 0.1 uM by patch clamp method. Format: cell-based. The note with it: filed as agonist. Put shortly: as §1
The nature of series [3]: Half life in Kunming mouse plasma at 5 mg/kg, po measured upto 24 hrs by LC-MS/MS method. It counts as ADME, organism-based. Put shortly: (§2)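 Male KM mice (18−24 g) fasted 12 h before and 2 h after dosing, given 5 mg/kg orally in 5% DMSO/5% Tween 80/90% normal saline (n = 3 per time point). Aortic blood taken at 0.25–24 h and whole brain collected. Acetonitrile extraction with internal standard, then LC−MS/MS. Bioavailability calculated against the 2 mg/kg i.v. arm.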

Series [4] is described as follows: Drug concentration in Kunming mouse brain at 5 mg/kg. It counts as ADME, organism-based. The note with it: in vivo, read-out: Ct. Put shortly:
as §2

The next series deals with Cytochrome P450 2C8 (Homo sapiens, UniProt P10632). In words: Time dependent inhibition of human liver microsome CYP2C8 preincubated for 0.5 hrs in absence of NADPH followed by substrate addition by LC-MS/MS method. It counts as ADME, microsomes. Put shortly:
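Human liver microsomes preincubated 0.5 h with 0.10–50 μM test compound, with or without NADPH, then CYP-specific probe substrate added and incubation continued. Metabolite measured by LC-MS/MS; % activity remaining relative to no-compound control; IC50 fitted by Probit model. For CYP3A4, midazolam 1′-hydroxylation and testosterone 6β-hydroxylation were read separately.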
In general terms: Liver microsomes are a subcellular fraction often used to study metabolism.

Another series has as its target CYP2C9 (Homo sapiens, UniProt P11712). In words: Ratio of IC50 for human liver microsome CYP2C9 in absence of NADPH to IC50 for human liver microsome CYP2C9 in presence of NADPH. Particulars: liver microsomes, read-out: Ratio IC50.
In series [5] the test system is Mus musculus. The series can be described thus: Anticonvulsant activity in MES induced Kunming mouse model of seizure at 2.5 mg/kg, po after 0.25 to 2 hr. It counts as functional. Particulars: time 0.25-2 hrs. Put shortly: (§3)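 MES test in male KM mice. Compounds freshly suspended in 0.5% CMC-Na and given by gavage at 20 mL/kg; 160 V stimulus through ear clips. Protection scored as absence of hindlimb tonic extension; time course at 0.25, 0.5, 1 and 2 h, otherwise tested at 1 h. ED50 from dose−response by nonlinear regression; Fisher's exact test versus vehicle.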

For series [6], the target named is T2, Potassium voltage-gated channel subfamily KQT member 4 (Homo sapiens) (UniProt P56696).
T2 sequence (whole entry): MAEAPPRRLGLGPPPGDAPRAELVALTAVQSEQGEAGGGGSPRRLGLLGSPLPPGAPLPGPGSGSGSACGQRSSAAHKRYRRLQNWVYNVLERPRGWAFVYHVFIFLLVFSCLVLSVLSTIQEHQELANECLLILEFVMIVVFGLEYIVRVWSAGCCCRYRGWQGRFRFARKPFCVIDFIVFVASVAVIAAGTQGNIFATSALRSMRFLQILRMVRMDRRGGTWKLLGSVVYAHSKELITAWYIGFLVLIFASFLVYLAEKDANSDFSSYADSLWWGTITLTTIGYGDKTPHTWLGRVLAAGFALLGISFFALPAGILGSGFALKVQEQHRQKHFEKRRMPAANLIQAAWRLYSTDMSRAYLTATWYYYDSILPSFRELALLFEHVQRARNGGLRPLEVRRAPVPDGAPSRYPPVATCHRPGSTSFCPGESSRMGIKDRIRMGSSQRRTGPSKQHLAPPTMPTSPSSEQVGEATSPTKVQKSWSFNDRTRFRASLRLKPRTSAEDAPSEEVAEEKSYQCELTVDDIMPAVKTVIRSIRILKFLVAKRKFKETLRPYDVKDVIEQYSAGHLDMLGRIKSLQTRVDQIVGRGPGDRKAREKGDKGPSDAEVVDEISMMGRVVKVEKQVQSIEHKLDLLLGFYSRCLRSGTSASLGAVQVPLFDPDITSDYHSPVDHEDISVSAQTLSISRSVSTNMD
The series can be described thus: Agonist activity at human KCNQ4 channel expressed in CHO cells assessed as amplitude change of outward current at 0.1 uM by patch clamp method. Format: cell-based. Particulars: filed as agonist. Put shortly: as §1

Series [7] in a line: Metabolic stability in human liver microsomes assessed as intrinsic clearance. It counts as ADME, Microsome. The note with it: read-out: CLH.
Series [8] is described as follows: AUC(0 to t) in Sprague-Dawley rat at 2 mg/kg, po measured upto 24 hrs by LC-MS/MS method. Details: dose 2 mg/kg, time < 24 hrs, route po. Particulars: in vivo. Format: ADME, organism-based. Put shortly: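 Male SD rats (180−220 g) dosed orally at 2, 6 or 20 mg/kg in escalating fashion, handled as in the mouse study: 12 h fast, acetonitrile extraction of plasma, LC−MS/MS quantification. AUC0−t by trapezoidal method to the last measurable concentration.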

Series [9] can be described thus: Ratio of TC50 for Kunming mouse to EC50 for anticonvulsant activity in Kunming mouse. It counts as toxicity. Put shortly: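 Male KM mice dosed orally in 0.5% CMC-Na and killed straight after the 1 h MES or rotarod test. Brain and plasma levels measured by LC−MS/MS. EC50 and TC50 fitted by nonlinear regression of protection or motor impairment against mean brain concentration; ratio = TC50,brain/EC50,brain.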

Series [10] in a line: Tmax in Kunming mouse brain at 5 mg/kg, po measured upto 24 hrs by LC-MS/MS method. Format: ADME, organism-based. Put shortly:
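Male KM mice (18–24 g), fasted 12 h before and 2 h after dosing, n = 3 per time point. Oral dose in 5% DMSO/5% Tween 80/90% saline; i.v. dose is that formulation diluted in saline with 1% Tween 80. Blood sampled 0.25–24 h after oral dosing, 0.083–24 h after i.v.; whole brain taken after oral dosing. Acetonitrile extraction with internal standard, LC-MS/MS.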

Series [11] concerns the target T1, Potassium voltage-gated channel subfamily KQT member 2/member 3 (Rattus norvegicus). In words: Agonist activity at rat KCNQ2/3 channel expressed in CHO cells assessed as shift of half voltage of maximal activation at 10 uM by patch clamp method. It counts as cell-based. The note with it: filed as agonist. Put shortly:
as §1

Series [12] has as its target Potassium voltage-gated channel subfamily KQT member 5 (Homo sapiens) (UniProt Q9NR82). The series can be described thus: Agonist activity at human KCNQ5 channel expressed in CHO cells assessed as shift of half voltage of maximal activation at 10 uM by patch clamp method. It counts as cell-based. The note with it: filed as agonist. Put shortly: as §1
In series [13] the test system is Mus musculus. In words: Anticonvulsant activity in MES induced Kunming mouse model of seizure at 30 mg/kg, po after 1 hr. Format: functional. Put shortly:
as §3

For series [14], the target named is T2, Potassium voltage-gated channel subfamily KQT member 4 (Homo sapiens). The series can be described thus: Agonist activity at human KCNQ4 channel expressed in CHO cells assessed as shift of half voltage of maximal activation at 10 uM by patch clamp method. Format: cell-based. Particulars: filed as agonist. Put shortly: as §1

A value given as a limit tells only on which side of the number the result lay.

Chain of Cytochrome P450 2C8 (P10632 whole entry): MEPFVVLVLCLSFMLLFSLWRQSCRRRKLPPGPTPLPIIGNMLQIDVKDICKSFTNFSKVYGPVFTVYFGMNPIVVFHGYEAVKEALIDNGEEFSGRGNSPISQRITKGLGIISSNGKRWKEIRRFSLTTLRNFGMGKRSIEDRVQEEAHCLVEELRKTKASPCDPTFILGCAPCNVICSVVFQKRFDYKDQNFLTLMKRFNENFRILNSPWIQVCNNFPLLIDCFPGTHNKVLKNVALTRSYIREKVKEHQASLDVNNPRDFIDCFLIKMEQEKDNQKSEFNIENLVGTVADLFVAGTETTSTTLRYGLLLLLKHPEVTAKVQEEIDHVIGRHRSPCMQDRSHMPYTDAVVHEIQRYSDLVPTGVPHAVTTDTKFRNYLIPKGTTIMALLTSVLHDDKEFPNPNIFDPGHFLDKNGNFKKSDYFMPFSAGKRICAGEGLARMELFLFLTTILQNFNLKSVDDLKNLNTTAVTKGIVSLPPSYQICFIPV
Chain of CYP2C9 (P11712 whole entry): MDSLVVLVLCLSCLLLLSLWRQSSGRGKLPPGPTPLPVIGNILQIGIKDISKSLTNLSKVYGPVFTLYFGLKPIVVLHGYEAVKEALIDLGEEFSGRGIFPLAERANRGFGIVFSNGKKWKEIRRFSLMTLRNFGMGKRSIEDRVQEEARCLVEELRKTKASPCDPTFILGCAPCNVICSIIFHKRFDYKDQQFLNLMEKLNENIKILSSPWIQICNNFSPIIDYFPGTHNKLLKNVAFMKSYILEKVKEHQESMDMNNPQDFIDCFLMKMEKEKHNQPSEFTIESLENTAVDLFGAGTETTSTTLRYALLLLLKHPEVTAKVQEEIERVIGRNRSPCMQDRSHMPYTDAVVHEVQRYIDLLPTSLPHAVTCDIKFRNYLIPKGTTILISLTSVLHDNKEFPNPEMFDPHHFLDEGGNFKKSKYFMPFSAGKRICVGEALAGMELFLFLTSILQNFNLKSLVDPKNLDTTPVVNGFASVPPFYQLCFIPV
Chain of Potassium voltage-gated channel subfamily KQT member 5 (Homo sapiens) (Q9NR82 whole entry): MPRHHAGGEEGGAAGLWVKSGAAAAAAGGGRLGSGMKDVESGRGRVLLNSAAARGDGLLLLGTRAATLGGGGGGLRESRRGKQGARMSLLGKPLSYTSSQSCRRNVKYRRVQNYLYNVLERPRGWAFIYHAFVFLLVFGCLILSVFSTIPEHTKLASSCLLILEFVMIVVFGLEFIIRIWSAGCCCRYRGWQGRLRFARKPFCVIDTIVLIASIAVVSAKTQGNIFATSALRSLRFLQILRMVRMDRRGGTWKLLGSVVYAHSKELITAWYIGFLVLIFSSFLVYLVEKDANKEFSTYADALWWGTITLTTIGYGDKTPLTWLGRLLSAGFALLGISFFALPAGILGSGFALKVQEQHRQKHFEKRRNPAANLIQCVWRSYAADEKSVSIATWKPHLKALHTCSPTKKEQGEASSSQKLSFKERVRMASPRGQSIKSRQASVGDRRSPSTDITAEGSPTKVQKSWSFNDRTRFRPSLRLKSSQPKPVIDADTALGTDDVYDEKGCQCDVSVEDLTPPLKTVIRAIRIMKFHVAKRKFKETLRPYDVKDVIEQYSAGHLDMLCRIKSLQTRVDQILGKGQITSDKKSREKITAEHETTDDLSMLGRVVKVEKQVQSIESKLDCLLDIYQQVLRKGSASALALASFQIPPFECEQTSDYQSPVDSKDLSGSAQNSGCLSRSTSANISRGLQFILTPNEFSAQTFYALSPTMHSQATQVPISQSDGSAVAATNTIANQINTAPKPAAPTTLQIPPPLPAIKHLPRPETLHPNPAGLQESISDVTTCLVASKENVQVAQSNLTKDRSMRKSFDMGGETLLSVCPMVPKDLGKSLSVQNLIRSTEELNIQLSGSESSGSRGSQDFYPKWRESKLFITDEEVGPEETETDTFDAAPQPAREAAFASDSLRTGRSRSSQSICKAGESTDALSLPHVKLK

By half-life is commonly meant the time needed for the level to fall by half in the phase considered. Lower therefore signals rapid decline. As a reminder, the IC50 is the point on the concentration scale where inhibition reaches its midpoint. A high value points to weaker potency. By AUC(0-t) is commonly meant exposure summed from dosing to a finite time, without extrapolation to infinity. The low end stands for low exposure, the high end for high exposure. The Tmax is the time at which the peak concentration occurs. With `C#CCN(Cc1ccc(F)cc1)c1cc(C)c(NC(=O)OC)c(C)c1`, the Activity in series [1] was -35.6 mV; in series [2] it was -60.2 mV; with Mus musculus [5], 40%; in [6] it was 3.76. In series [3], this molecule showed a half-life of 1.95 h. Further, the concentration in [4] is 120 nM. The molecule also yielded an IC50 at Cytochrome P450 2C8 of 225 µM. Also, the IC50 shift at CYP2C9 is less than 1.5. Further, the CLint scaled in [7] was determined as 62.7 mL/min/kg. The molecule also displayed an AUC(0-t) at 24 h in series [8] of 247 ng·h/mL. In addition, in [9], the selectivity ratio was found to be 49.6. Further, the Tmax in [10] was 0.25 h.
Consider `CCOC(=O)Nc1ccc(NCc2ccc(F)cc2)cc1N` [EZOGABINE], for which the Activity in series [11] was -34.3 mV; in series [12], 0.09 mV; in the series with Mus musculus [13] it was 60%; in series [14], -34.1 mV.

The values are drawn from ChEMBL document CHEMBL5149984, “Discovery of HN37 as a Potent and Chemically Stable Antiepileptic Drug Candidate” (J Med Chem, 2021).
